High-throughput results (PubChem BioAssay)
The list is not random: actives were taken first. Their share in the collection is about 2.5%.
dFosB activator: activators of mouse delta FosB homodimer | purified delta FosB, TAMRA-CDK5 oligo fluorescence polarization; percent of positive-control signal above neutral wells | 340,000 compounds, 0.99% hits | activation, % at 25 µM;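 active = mean activation above about 17%, with every replicate also reaching it, limit read from the data, passing the limit was not always enough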
CDK5 inh: blocks human CDK5/p35 kinase activity. inhibition, % at 10 µM. Q00535+Q15078. Recombinant CDK5/p35, ADP-Glo luminescence, 60 min. 330,000 compounds, 0.01% hits. AID 488839;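 active = highest replicate inhibition of at least 50% and at least 75% of replicates reaching 50%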;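 note: plate controls were DMSO neutral control for no effect and GW8510 at 10 µM for full effect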
NSD2 inh: NSD2 (human) methyltransferase inhibition; NSD2 peptide methylation, AlphaScreen, 120 min; inhibition, % at 12.5 µM; 310,000 compounds, 0.54% hits
SR-BI HDL uptake: mouse SR-BI HDL lipid transfer inhibition; Q61009; ldlA[mSR-BI] CHO cells, DiI-HDL uptake fluorescence, 3 h; inhibition, % at 12.5 µM; 320,000 compounds, 0.96% hits; AID 488896;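 active = mean replicate inhibition of at least 70% and a set share of replicates each scoring 70 or more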;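 note: 0% = median of neutral control wells and 100% = median of positive control wells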
Target sequence (Q61009 whole entry, looked up): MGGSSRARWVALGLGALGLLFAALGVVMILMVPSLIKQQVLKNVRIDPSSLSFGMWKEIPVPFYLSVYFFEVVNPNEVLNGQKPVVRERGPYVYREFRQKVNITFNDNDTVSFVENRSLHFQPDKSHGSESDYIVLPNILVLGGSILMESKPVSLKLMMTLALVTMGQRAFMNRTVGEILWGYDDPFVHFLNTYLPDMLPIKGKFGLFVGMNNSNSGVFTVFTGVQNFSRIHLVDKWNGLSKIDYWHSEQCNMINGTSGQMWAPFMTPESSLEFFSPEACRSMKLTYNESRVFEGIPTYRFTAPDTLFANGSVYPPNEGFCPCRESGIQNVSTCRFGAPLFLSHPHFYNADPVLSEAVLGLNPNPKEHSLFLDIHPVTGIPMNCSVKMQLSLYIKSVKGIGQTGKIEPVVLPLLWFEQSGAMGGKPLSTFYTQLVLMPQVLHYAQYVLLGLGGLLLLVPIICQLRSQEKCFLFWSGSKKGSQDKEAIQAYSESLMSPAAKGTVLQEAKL
DYRK1A inh: blocks rat Dyrk1A kinase activity; Q63470; ADP-Glo luminescence, NFATc1 peptide; inhibition, % at 12.5 µM; 310,000 compounds, 0.43% hits;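 note: plate controls were vehicle with enzyme for no effect and no enzyme for full effect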
SR-BI DiI-HDL act: enhances SR-BI lipid uptake from DiI-HDL; CHO ldlA[mSR-BI] cells, DiI-HDL uptake fluorescence, 3 h; 100 = double the neutral-control signal; activation, % at 12.5 µM; 320,000 compounds, 0.096% hits;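 active = mean replicate activation of at least 60% and every replicate at or above 60%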;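 note: 0% = median plate neutral-control signal and 100% = twice that signal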
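material = CHO ldlA[mSR-BI] cells | medium = Ham's F12 with 0.5% BSA, HEPES 25 mM, pH 7.4 | reagent = fluorescent DiI-HDL, 10 µg/mL final | compound dosing = single-point compound dose | incubation = 3 h, 37 °C | measured by = bottom-read fluorescence, 550/595 nm | measure = HDL uptake via cellular fluorescence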
Dyrk1A artifact: counter-screen for Dyrk1A inhibitors: ADP-Glo luciferase artifacts; shares compounds with DYRK1A inh; ADP-Glo luciferase artifact assay, no Dyrk1A, luminescence; AC50, µM (highest dose often 12 µM), for inactives: top-dose activity change, negative = inhibition; 1,300 tested, under 10 active;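 active = fitted half-maximal dose AC50 no more than ten times the top valid tested dose, with luminescence dropping as dose rises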
* hit, by the source's call; x = no result shown. Cut-off read from the data, not from the text of the source, unless noted: active = inhibition above about 50%; inactive = the rest.

SMILES	dFosB activator	CDK5 inh	NSD2 inh	SR-BI HDL uptake	DYRK1A inh	SR-BI DiI-HDL act	Dyrk1A artifact
CCN(CC)c1c([N+](=O)[O-])c(=O)sc2ccccc12	2.5	1.1	24.3	-15.9	53.3*	15.9	7.1%
CN1CCN(CCNC(=O)c2cc3c(=O)n(C)c4ccccc4c3n2C)CC1	-21.5	-1.3	x	13.4	56.8*	-13.4	15.4%
CN(C)CCNC(=O)c1cc2c(s1)-c1ccccc1OC2	-3.3	2.1	x	-10.1	68.3*	10.1	6.6%
CCN1CCN(CCCNC(=O)c2cc3c(s2)-c2ccccc2OC3)CC1	5.4	-1.7	13.2	33.5	4.8	-33.5	x
Cc1cccc(Nc2nc(N)c([N+](=O)[O-])c(N3CCC(C)CC3)n2)c1	13.2	1.7	2.1	14.5	50.3*	-14.5	6.4%
O=C(NCC1CCCO1)C(c1ccncc1)N(Cc1cccs1)C(=O)CN1C(=O)c2ccccc2S1(=O)=O (stereo unspecified)	-7.3	1.3	-0.1	57.4	-1.0	-57.4	x
O=C(Nc1ccc(Cl)c(Cl)c1)OCc1cnc(Cl)s1	-0.3	0.5	x	-2.1	58.9*	2.1	7.4%
CCOc1ccc(C(=O)NCC(=O)OCC(=O)Nc2nnc(-c3ccccc3)o2)cc1	-9.4	0.4	1.4	-10.4	8.7	10.4	x
Cc1ccc(-c2csc3nnc(SCC(=O)Nc4nsc(-c5ccccc5)n4)n23)cc1	7.3	-1.8	2.4	-28.5	12.1	28.5	x
[O-][N+](=Cc1ccccc1)CC1(O)CCCCC1	x	x	-3.4	x	x	x	x
COc1ccc(Oc2c(Cl)cnn(-c3cc(C)cc(C)c3)c2=O)cc1	x	x	-1.8	x	x	x	x
COc1ccc(Sc2ccccc2CN(C)C)cc1OC	-1.4	0.4	15.9	-0.2	-2.1	0.2	x
CN(C)S(=O)(=O)c1cccc(C(=O)Nc2ccccc2)c1	-3.1	0.3	-0.1	22.5	-1.7	-22.5	x
CC(C)[C@H](NC(=O)OCc1ccccc1)C(=O)N[C@@H](Cc1ccccc1)C1(O)CN(C)C(C(=O)NCc2ccccn2)CO1 (stereo partly specified)	x	x	1.0	x	x	x	x
COC(=O)c1ccc2c(c1O)C(=O)c1ccccc1C2=O	-4.6	1.7	0.1	-5.6	6.5	5.6	x
CC(=O)C(C(C)=O)C(c1ccccc1)c1nc2ccccc2[nH]c1=O (stereo unspecified)	0.0	-0.4	-3.5	8.8	-0.3	-8.8	x
O=c1cc[nH]c2ccc(Cl)cc12	4.4	1.6	x	-26.4	50.4*	26.4	8.5%
O=C(CCCC(=O)OCC(=O)c1ccc(Cl)cc1)NC1CCCCC1	-1.6	-3.7	1.9	-8.5	1.3	8.5	x
C=CCNC(=O)[C@@H]1CSC2c3ccc(OC)c(OC)c3C(=O)N21 (stereo partly specified)	-2.8	0.8	1.3	11.4	x	-11.4	x
O=C(Nc1cccnc1)c1scc2c1OCCO2	-2.3	4.6	-0.6	x	52.0*	x	10.1%
O=[N+]([O-])c1cc([N+](=O)[O-])c2oc(-c3ccccc3)c(Br)c2c1O	-27.0	4.3	33.6	12.6	76.0*	-12.6	9.4%
CCN(CC)S(=O)(=O)c1cccc(-c2nnc(SCCCC(=O)c3ccccc3)o2)c1	-13.0	0.8	-0.3	-3.3	-4.3	3.3	x
O=C(CCCSc1ccccc1)Nc1cccc(CO)c1	-7.0	-1.1	0.7	x	3.5	x	x
CCC(=O)Oc1ccc2c(c1)O/C(=C\c1ccco1)C2=O	-4.6	2.9	1.3	-17.6	18.4	17.6	x
CCn1c2ccccc2c2cc(/C=N/O)ccc21	1.5	6.3	-1.3	19.9	79.9*	-19.9	7.7%
SMILES	dFosB activator	CDK5 inh	NSD2 inh	SR-BI HDL uptake	DYRK1A inh	SR-BI DiI-HDL act	Dyrk1A artifact
COc1ccccc1CNC(=O)C1(C)CCCCN1C (stereo unspecified)	x	x	-2.1	x	x	x	x
COc1ccc(C(CNC(=O)C2CC(=O)N(Cc3ccccc3)C2)N2CCOCC2)cc1 (stereo unspecified)	0.4	-1.3	0.5	0.6	x	-0.6	x
O=C(CN1CCOCC1)Nc1nc2ccc([N+](=O)[O-])cc2s1	-2.3	1.6	-1.6	-14.7	81.2*	14.7	9.1%
O=C(c1ccc(S(=O)(=O)Cc2cc(F)ccc2F)c([N+](=O)[O-])c1)N1CCOCC1	x	x	1.6	x	x	x	x
O=C1C(Nc2ccc(O)cc2)=C/C(=N/S(=O)(=O)c2cccs2)c2ccccc21	-14.7	10.2	x	36.5	70.2*	-36.4	3.9%
Cc1c(NC(=O)c2cccc(NC(=O)Cc3ccccc3Cl)c2)c(=O)n(-c2ccccc2)n1C	x	x	0.6	x	x	x	x
c1cncc(-c2ccc3[nH]ccc3c2)c1	-0.7	-0.5	x	-5.9	54.8*	5.9	7.0%
Brc1ccccc1C1=Nn2c(nnc2-c2ccccc2)SC1	-6.2	0.6	x	1.6	73.2*	-1.6	8.4%
COc1ccc(-c2cc(C(F)(F)F)nc(SCC(=O)NCCN3CCOCC3)n2)cc1OC	1.2	-1.7	-1.1	58.9	6.6	-58.9	x
CN(C)CCCNC(=O)C[C@H]1C[C@H](C(=O)N2CCCCC2)[C@@]2(C)c3[nH]c4cc(CCC(=O)N(C)C)ccc4c3CCN2C1=O	0.5	-0.3	x	-6.3	x	6.3	x
COc1ccc(-n2nc(C)cc2Nc2ccccc2C(=O)O)cc1	0.0	-0.9	-2.3	-9.6	65.9*	9.6	8.0%
O=C(Nc1ccncc1)c1cc(C2CCCCN2C(=O)CCCc2ccccc2)on1 (stereo unspecified)	x	x	0.7	x	x	x	x
Cc1cc(N2CCC(C)CC2)nc2cccc(O)c12	-6.4	2.5	x	17.2	50.7*	-17.2	8.9%
COc1ccc2c(c1)CCc1c(C(=O)N3CCCCCC3)noc1-2	-2.4	0.9	-9.1	3.6	3.8	-3.6	x
COc1cc(C2C(=O)c3ccccc3C2=O)ccc1O	-6.2	2.9	-4.1	13.0	69.3*	-13.0	8.9%
CCOc1ccc(NC(=O)CN(C)C(=O)c2ccc3nc(CC)c(CC)nc3c2)cc1OCC	-2.6	0.7	1.5	66.2	-2.1	-66.2	x
O=C1c2ccccc2-c2onc3ccc(N4CCCC4)c1c23	-131.1	6.1	25.8	54.7	76.7*	-54.7	9.5%
CC(=O)c1nc2ccccc2n1S(=O)(=O)c1ccc(Cl)cc1	2.7	0.1	-1.5	-13.7	83.2*	13.7	6.6%
COc1ccc(C2C(C(=O)N3CCC(C(N)=O)CC3)CC(=O)N2c2ccc(OC)cc2)cc1 (stereo unspecified)	-4.7	-0.4	2.4	-14.4	-7.5	14.4	x
CCN(CC)C(=O)Oc1ccc2c(c1)O/C(=C\c1ccco1)C2=O	-20.5	-0.4	4.7	-19.1	52.6*	19.1	7.7%
OC[C@@H]1CN(Cc2ccc(-c3ccccc3)cc2)C[C@H](n2cnc3c(NCc4ccc(F)cc4)ncnc32)O1	x	x	1.6	x	x	x	x
Cn1c(-c2ccccc2)c(C=O)c2ccccc21	-9.8	-0.8	-2.4	23.8	77.5*	-23.8	6.8%
CCN(CC)CCNC(=O)c1cc2c(=O)n(C)c3ccccc3c2n1C	-26.0	-0.5	x	7.0	58.4*	-7.0	1.9%
c1nc2sc3c(c2c2nnnn12)CCCC3	-1.5	1.6	0.2	12.7	50.3*	-12.7	8.2%
COC(=O)C1=C(C)N(Cc2cccc(C(F)(F)F)c2)C(=NCc2ccc(OC)cc2)NC1c1ccc(Cl)cc1 (stereo unspecified)	x	x	-0.4	x	x	x	x
